Experimental findings from ChEMBL document CHEMBL1151263, “Cytotoxic phenylpropanoid glycosides from the stems of Smilax china” (2005) are described below.

Each structure is given as a SMILES string. Converted amounts (≈) assume the structure as drawn.

Assay type in all cases: functional
The test system of one experiment is DLD-1. The experiment can be described thus: Cytotoxicity against human DLD1 cells after 3 days by MTT assay. The following applies: DLD-1, 72 h, read-out: ED50 (the source's name). The essentials:
(§1)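 Cells grown in RPMI-1640 and seeded in 96-well plates for 4 h before samples were added at four concentrations. Incubation at 37 °C for 3 days, then MTT added for 5 h. Medium removed, formazan dissolved in DMSO with 10 min shaking, absorbance read at 550 nm. ED50 reported in µg/mL.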

A further experiment deals with KB. The experiment can be described thus: Cytotoxicity against human KB cells after 3 days by MTT assay. Particulars: 72 h, read-out: ED50 (the source's name). The method in brief: as §1
Experiment [1] in a line: Cytotoxicity against human Medulloblastoma cells after 3 days by MTT assay. Particulars: Medulloblastoma cell, 72 h, read-out: ED50 (the source's name). The method in brief: as §1
Background: Tetrazolium assays rely on reduction of a dye to a coloured formazan, in cell work by metabolically active cells.

The test system of a further experiment is A549. Kind of experiment: Cytotoxicity against human A549 cells after 3 days by MTT assay. The following applies: A549, 72 h, read-out: ED50 (the source's name). The method in brief: as §1
Another experiment concerns MCF7. The experiment can be described thus: Cytotoxicity against human MCF7 cells after 3 days by MTT assay. The following applies: MCF7, 72 h, read-out: ED50 (the source's name). The essentials: as §1
For the next experiment, the system named is HeLa. Kind of experiment: Cytotoxicity against human HeLa cells after 3 days by MTT assay. The following applies: 72 h, read-out: ED50 (the source's name). The method in brief:
as §1

Turning to `COc1cc(/C=C/C(=O)OC[C@H]2O[C@@](CO)(O[C@H]3O[C@H](CO)[C@@H](O)[C@H](O)[C@H]3OC(C)=O)[C@@H](OC(=O)/C=C/c3ccc(O)c(OC)c3)[C@@H]2O)ccc1O` [SMILASIDE B], the EC50 with DLD-1 is over 20 µg/mL; in the experiment on KB it was over 20 µg/mL; in experiment [1] it was 9.4 µg/mL (≈ 12.8 µM); with A549 it was 12 µg/mL (≈ 16.3 µM); with MCF7 it was 10.3 µg/mL (≈ 14 µM); in the experiment on HeLa, over 20 µg/mL.
Take `COc1cccc2c1C(=O)c1c(O)c3c(c(O)c1C2=O)C[C@@](O)(C(=O)CO)C[C@@H]3O[C@H]1C[C@H](N)[C@H](O)[C@H](C)O1` [DOXORUBICIN]: the EC50 (with DLD-1; in the experiment with KB; in experiment [1]; in the experiment on A549; in the experiment with MCF7; in the experiment on HeLa) was 0.1 µg/mL (≈ 0.184 µM) in each case.
Take `COc1cc(/C=C/C(=O)OC[C@H]2O[C@@](COC(=O)/C=C/c3ccc(O)cc3)(O[C@H]3O[C@H](COC(C)=O)[C@@H](O)[C@H](O)[C@H]3O)[C@@H](OC(=O)/C=C/c3ccc(O)c(OC)c3)[C@@H]2O)ccc1O` [SMILASIDE E]: the EC50 is 4.5 µg/mL (≈ 5.1 µM) with DLD-1; 5.5 µg/mL (≈ 6.23 µM) in the experiment with KB; 12.2 µg/mL (≈ 13.8 µM) in experiment [1]; 12.4 µg/mL (≈ 14 µM) in the experiment on A549; 13 µg/mL (≈ 14.7 µM) with MCF7; 5.1 µg/mL (≈ 5.78 µM) in the experiment on HeLa.
For `COc1cc(/C=C/C(=O)OC[C@H]2O[C@@](COC(=O)/C=C/c3ccc(O)cc3)(O[C@H]3O[C@H](CO)[C@@H](O)[C@H](O)[C@H]3O)[C@@H](OC(=O)/C=C/c3ccc(O)c(OC)c3)[C@@H]2OC(C)=O)ccc1O` [SMILASIDE D], the EC50 in the experiment with DLD-1 was 2.7 µg/mL (≈ 3.06 µM); in the experiment with KB, 13 µg/mL (≈ 14.7 µM); in experiment [1], 11.9 µg/mL (≈ 13.5 µM); with A549 it was 8.4 µg/mL (≈ 9.51 µM); with MCF7, over 20 µg/mL; in the experiment with HeLa, 7.3 µg/mL (≈ 8.27 µM).
Turning to `COc1cc(/C=C/C(=O)OC[C@H]2O[C@@](CO)(O[C@H]3O[C@H](COC(C)=O)[C@@H](OC(C)=O)[C@H](O)[C@H]3O)[C@@H](OC(=O)/C=C/c3ccc(O)c(OC)c3)[C@@H]2O)ccc1O` [SMILASIDE A], the EC50 in the experiment with DLD-1 turned out to be 11.6 µg/mL (≈ 14.9 µM); in the experiment on KB, 11.2 µg/mL (≈ 14.4 µM); in experiment [1] it was 11.3 µg/mL (≈ 14.5 µM); with A549, 7.1 µg/mL (≈ 9.12 µM); in the experiment on MCF7, 10.8 µg/mL (≈ 13.9 µM); in the experiment on HeLa it was 8.9 µg/mL (≈ 11.4 µM).
Regarding `COc1cc(/C=C/C(=O)OC[C@H]2O[C@@](COC(=O)/C=C/c3ccc(O)cc3)(O[C@H]3O[C@H](COC(C)=O)[C@@H](O)[C@H](O)[C@H]3OC(C)=O)[C@@H](OC(=O)/C=C/c3ccc(O)cc3)[C@@H]2O)ccc1O` [SMILASIDE F], the EC50 was 5 µg/mL (≈ 5.59 µM) in the experiment on DLD-1; 9 µg/mL (≈ 10.1 µM) in the experiment with KB; over 20 µg/mL in experiment [1]; over 20 µg/mL in the experiment on A549; 13 µg/mL (≈ 14.5 µM) in the experiment on MCF7; 8.3 µg/mL (≈ 9.28 µM) in the experiment on HeLa.
`COc1cc(/C=C/C(=O)OC[C@H]2O[C@@](COC(=O)/C=C/c3ccc(O)cc3)(O[C@H]3O[C@H](CO)[C@@H](O)[C@H](O)[C@H]3O)[C@@H](OC(=O)/C=C/c3ccc(O)c(OC)c3)[C@@H]2O)ccc1O` [SMILASIDE C]: the EC50 (in the experiment with DLD-1; in the experiment on KB; in experiment [1]; with A549; in the experiment with MCF7; in the experiment on HeLa) was over 20 µg/mL each time.
